Results reported in the EternaBench riboswitch data.

System: MS2 coat protein
Assay: apparent Kd, MS2 coat protein; higher = weaker binding; RNA-MaP array; FMN 200 µM where present
Procedure, shortened: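 In 100 mM Tris-HCl pH 7.5, 80 mM KCl, 4 mM MgCl2, BSA, DTT, yeast tRNA and Tween-20, SNAP-549-labelled MS2 coat protein was titrated from 0.7 or 1.5 nM, doubling to 3 µM, over designs transcribed by stalled E. coli RNA polymerase on Illumina sequencing-chip clusters. This was done first without ligand, then with ligand held constant. After green signal was normalised to red-channel RNA signal and control-cluster median Fmax, the apparent Kd was taken as the median of filtered per-cluster binding-curve fits.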

[1] = designed as: OFF switch for flavin mononucleotide, no ligand
[2] = ligand present: flavin mononucleotide, designed as: OFF switch for flavin mononucleotide
[3] = designed as: ON switch for flavin mononucleotide, no ligand
[4] = ligand present: flavin mononucleotide, designed as: ON switch for flavin mononucleotide

Sequence	apparent Kd [1]	apparent Kd [2]	apparent Kd [3]	apparent Kd [4]
UAUAGACAUGAGGAUCACCCAUGUAAGGAUAUCGGUACUAAUGGUAUAAUCUACUUAGCGAGAAGGUACAAUGU	31 nM	30.6 nM	–	–
GACUCUAAGUUUGUCACUUAGAGAGAGGAUAUGGAAAACUUGACAUGAGGAUCACCCAUGUAUAAUCAGAAGGCUCGAGUACGA	–	–	9.95 nM	8.98 nM
AGGAGUAAAGGGAAUAACAUGAGGAUCACCCAUGUAUGGGAGAGAAGGCAGAUCGGAGGACGAUCUGAGGAUAUUUAAACUCUA	–	–	72.5 nM	16.8 nM
ACGUCGAGCCAGAAGGCAACAUGAGGAUCACCCAUGUAGUCCGGCUCGUGUUGAGGAUAUGGCACCCGCGCUGAAGGCGCAGGU	5.43 nM	7.55 nM	–	–
CGGAGGUCAGGAUAUGCAUGGCGGGACUUGCGUCGUGGCGUGCAGAAGGGACAUGAGGAUCACCCAUGUGGAGA	83.2 nM	259 nM	–	–
GCGCAUUUAAGAUUUAUAUAAUUGUCAGAAGGUGAAAAGACGACAUGAGGAUCACCCAUGUAAUUCAAGGAUAUGAUUUAGCGC	–	–	34.3 nM	13.3 nM
UCGAGUCAUGAGAAGGGCUGAUGUUACAUGAGGAUCACCCAUGUCAUGGGCAGGAUAUCAUUGACACGGCUGUACCUCUCUUAA	–	–	107 nM	19.3 nM
UGGUACAUGGGAGGAUAUCCUCACAUGAGGAUCACCCAUGUAAAGAAUUAUAAGCCGAAAGGCAUGGAGAAGGCCCAUGUACCU	–	–	87.6 nM	16.2 nM
GGAAAGCGAGGAUAUACAUGAGGAUCACCCAUGUUAACAAACAAACAAACAAACAAAAGUAGAAGGCGCAAAAU	37 nM	36.5 nM	–	–
ACUUAUGAAGGAUAUACUAGCGACAUGCACUCAACACACGCACAUGAGGAUCACCCAUGUAGAAGGUCAAACAU	25.7 nM	22.4 nM	–	–
GAGCGGGAAACAUGAGGAUCACCCAUGUGAUGUAUCCUCACGUAGGAUAUGCACACGAGAAGUGUGCAGAAGGGCGACCCGGUC	1100 nM	1260 nM	–	–
UAAUCUGGUCAGGAUAUCGGUGCACAGUGCACAGGAGAAGGGACCACAUGAGGAUCACCCAUGUAGGCUCUCCU	17.8 nM	24.4 nM	–	–
CCAGGCUGUGUGAGGAUAUGCUGGUCCUUGGAUCAGCAGAAGGCACAUGAGGAUCACCCAUGUGAAAAGCUUGG	17.4 nM	57.6 nM	–	–
UUGAAAUUGUAAGGAUAUACUCUGUGAUGAAGAGUAGAAGGUACUUACAUGAGGAUCACCCAUGUUUAACGAGAUACUAAUCGU	–	–	32 nM	16.6 nM
AAAACAUGAGGAUCACCCAUGUAAAGAUCAGUUAAUAGAGGUGAGGAUAUACGAACUUAAAGGUAGUAGAAGGCACUGGGUACA	–	–	35.9 nM	30 nM
CUUUUGUGAGGAUAUUAGUAGUAAAUAAAUAAAAUUACUAUUGAGAAGGCACAUGAGGAUCACCCAUGUUCCUC	31.4 nM	182 nM	–	–
CAUCCACAUGAGGAUCACCCAUGUGAGGAUAUGAUACUAUGUACUUCGGUACAUAGUAUCAGAAGGCACAGGUG	120 nM	37.4 nM	–	–
GGCGGACGAAACAUGAGGAUCACCCAUGUGUUAUAAUUAAUAUAGGAUAUGUUUAUACUUUUUGGGCAGAAGGAUGAUAAUGCC	–	–	18.5 nM	16.2 nM
AAAUUGACGGGACAUGAGGAUCACCCAUGUGCUAGCCGGACCAGAAGGGCAGCCGGCACGUGGUUGCAGGAUAUGGCCGUCGCA	–	–	154 nM	151 nM
GCUUUAUUGGUCAGGAUAUACAUUUGUUACUCUUUGUAGAAGGGACAUGAGGAUCACCCAUGUACAUUACAUUC	23.2 nM	24.3 nM	–	–
CUUUAGUGAGGAUAUGUGGCUUCGAUCGUGAGAUCGAGGCUACAGAAGGCACAUGAGGAUCACCCAUGUUUCUU	17.2 nM	81 nM	–	–
AAUUUACAGCUAGGAUAUACAUGAGGAUCACCCAUGUAAUCAUAUGAUGUUAUCAUUGUAUGAGUGUAGAAGGAGCAAAUAAGA	7.72 nM	6.34 nM	–	–
GCCAUCGCAUGAGGAUAUGCUCCGGUUUCCGGAGCAGAAGGCAUGUCAUAAGACAUGAGGAUCACCCAUGUAGCUAAGAUGGCA	–	–	307 nM	11.9 nM
